Experimental data: ChEMBL document CHEMBL1126555, “6-Substituted benzimidazoles as new nonpeptide angiotensin II receptor antagonists: synthesis, biological activity, and structure-activity relationships” (J Med Chem, 1993)

system: Rattus norvegicus; assay: Tested for percent inhibition of AII pressor response 2 hr after i.v. administration of 0.3 mg/Kg in rats; format: functional; conditions: iv

CCCCc1nc2ccc(N3CCCCC3=O)cc2n1Cc1ccc(-c2ccccc2-c2nnn[nH]2)cc1 and CCCCc1nc2ccc(N3CCCCS3(=O)=O)cc2n1Cc1ccc(-c2ccccc2-c2nnn[nH]2)cc1 are the same in inhibition in vivo at 0.3 mg/kg: 60% for the first, 60% for the second.

system: Rattus norvegicus; assay: Fall in mean arterial blood pressure (MABP) at 1 mg/kg po bid for 4 days after first treatment in conscious chronically-instrumented renovascular hypertensive rats; format: functional; conditions: not given
Procedure, shortened: (§1)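 Male Chbb:THOM rats (140–150 g) made renovascular hypertensive by a silver clip (internal diameter 0.20 mm) on the left renal artery under pentobarbitone-sodium (50 mg/kg ip). Chronic-use pressure transmitter implanted. Conscious animals dosed orally twice daily for 4 days. Mean arterial pressure and heart rate recorded continuously at 1-h intervals over 96 h, given as mean ± SE.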

CCCc1nc2c(C)cc(-c3nc4ccccc4n3C)cc2n1Cc1ccc(-c2ccccc2C(=O)O)cc1 gave an MABP of 42 mmHg.

target: T1, Type-1 angiotensin II receptor B (Rattus norvegicus, UniProt P29089); assay: Inhibition of specific binding of [125I]angiotensin-II to angiotensin 1 receptor in rat lung membrane preparation; format: cell membranes; conditions: not given
T1 sequence (P29089 whole entry): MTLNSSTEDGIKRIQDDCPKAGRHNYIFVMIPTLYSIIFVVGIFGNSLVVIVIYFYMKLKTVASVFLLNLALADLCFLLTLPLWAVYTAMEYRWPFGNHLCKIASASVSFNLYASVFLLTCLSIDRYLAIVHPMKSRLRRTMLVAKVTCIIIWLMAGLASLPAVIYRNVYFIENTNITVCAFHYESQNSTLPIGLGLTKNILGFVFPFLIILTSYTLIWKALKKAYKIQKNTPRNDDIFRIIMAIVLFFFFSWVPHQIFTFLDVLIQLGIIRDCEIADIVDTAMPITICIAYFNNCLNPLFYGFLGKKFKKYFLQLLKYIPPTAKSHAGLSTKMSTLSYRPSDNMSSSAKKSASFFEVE
Procedure, shortened: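 Membranes from lungs of male Wistar rats (Chbb:THOM, 200–220 g), homogenized in Tris buffer pH 7.20 and spun at 1000g, then twice at 48 000g. DMSO ≤1%. Nonspecific binding defined with 1 μM AII. Filtration, gamma counting. IC50 from nonlinear fit; Ki by Cheng–Prusoff.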

First: CCCCc1nc2ccc(N(C)S(=O)(=O)CCC)cc2n1Cc1ccc(-c2ccccc2C(=O)O)cc1
Second: CCCCc1nc2ccc(C)cc2n1Cc1ccc(-c2ccccc2C(=O)O)cc1
The IC50 of the first is 26-fold lower: 33 nM for the first, 850 nM for the second. The first is the more potent here.

CCCCc1nc2ccc(N(C)C(=O)NC3CCCCC3)cc2n1Cc1ccc(-c2ccccc2C(=O)O)cc1 and CCCCc1nc2ccc(NC(=O)NC3CCCCC3)cc2n1Cc1ccc(-c2ccccc2C(=O)O)cc1 are the same in IC50: 26 nM for the first, 26 nM for the second.

Compared with CCCCCNc1ccc2nc(CCCC)n(Cc3ccc(-c4ccccc4C(=O)O)cc3)c2c1, CCCCC(=O)Nc1ccc2nc(CCCC)n(Cc3ccc(-c4ccccc4C(=O)O)cc3)c2c1 is 4.5-fold lower in IC50: 390 nM for the first, 86 nM for the second. The second is the more potent here.

CCCCc1nc2c(C)cccc2n1Cc1ccc(-c2ccccc2C(=O)O)cc1 and CCCCc1nc2c(N)cccc2n1Cc1ccc(-c2ccccc2C(=O)O)cc1 are within 1.5-fold of each other in IC50: 1200 nM for the first, 1700 nM for the second.

Going from CCCCc1nc(Cl)c(CO)n1Cc1ccc(-c2ccccc2C(=O)O)cc1 to CCCCc1nc2ccc(N)cc2n1Cc1ccc(-c2ccccc2C(=O)O)cc1, the IC50 rises from 350 nM to 540 nM (1.5-fold).

CCCCc1nc2ccc(N3CCCCC3=O)cc2n1Cc1ccc(-c2ccccc2-c2nnn[nH]2)cc1 and CCCCc1nc2ccc(N3CCCCS3(=O)=O)cc2n1Cc1ccc(-c2ccccc2-c2nnn[nH]2)cc1 are within 1.5-fold of each other in IC50: 4 nM for the first, 3 nM for the second.

CCCc1nc2c(C)cc(-c3nc4ccccc4n3C)cc2n1Cc1ccc(-c2ccccc2C(=O)O)cc1 and CCCc1nc2ccc(-c3nc4ccccc4n3C)cc2n1Cc1ccc(-c2ccccc2C(=O)O)cc1 are the same in IC50: 3 nM for the first, 3 nM for the second.

Going from CCCCc1nc2c(NC(=O)NC3CCCCC3)cccc2n1Cc1ccc(-c2ccccc2C(=O)O)cc1 to CCCCc1nc2cccc(NC(=O)NC3CCCCC3)c2n1Cc1ccc(-c2ccccc2C(=O)O)cc1, the IC50 falls from 29300 nM to 160 nM (180-fold).

First: CCCCc1nc2ccc(NC(C)=O)cc2n1Cc1ccc(-c2ccccc2C(=O)O)cc1
Second: CCCCc1nc2cc(NC(C)=O)ccc2n1Cc1ccc(-c2ccccc2C(=O)O)cc1
The IC50 of the first is 2.6-fold lower: 180 nM for the first, 460 nM for the second. The first is the more potent here.

CCCCc1nc2cc(N)ccc2n1Cc1ccc(-c2ccccc2C(=O)O)cc1 and CCCCc1nc2cc(C)ccc2n1Cc1ccc(-c2ccccc2C(=O)O)cc1 are within 1.5-fold of each other in IC50: 820 nM for the first, 1200 nM for the second.

Going from CCCCc1nc2ccc(N3CCCCC3)cc2n1Cc1ccc(-c2ccccc2C(=O)O)cc1 to CCCCc1nc2ccc(N3CCCCC3=O)cc2n1Cc1ccc(-c2ccccc2C(=O)O)cc1, the IC50 falls from 160 nM to 81 nM (2-fold).

Going from CCCc1nc2ccc(-c3nc4ccccc4n3C)cc2n1Cc1ccc(-c2ccccc2-c2nn[nH]n2)cc1 to CCCc1nc2ccc(-c3nc4ccccc4o3)cc2n1Cc1ccc(-c2ccccc2-c2nn[nH]n2)cc1, the IC50 rises from 5 nM to 240 nM (48-fold).

Going from CCCCc1nc2cc(NC(=O)NC3CCCCC3)ccc2n1Cc1ccc(-c2ccccc2C(=O)O)cc1 to CCCCc1nc2ccc(NC(=O)NC3CCCCC3)cc2n1Cc1ccc(-c2ccccc2-c2nn[nH]n2)cc1, the IC50 falls from 800 nM to 21 nM (38-fold).

Going from CCCCc1nc2ccc(NC(=O)N(C)C)cc2n1Cc1ccc(-c2ccccc2C(=O)O)cc1 to CCCCc1nc2ccc(NC(=O)N(C)C)cc2n1Cc1ccc(-c2ccccc2-c2nn[nH]n2)cc1, the IC50 falls from 24 nM to 8 nM (3-fold).

Going from CCCCc1nc2cccc(C)c2n1Cc1ccc(-c2ccccc2C(=O)O)cc1 to CCCCc1nc2cccc(NC(C)=O)c2n1Cc1ccc(-c2ccccc2C(=O)O)cc1, the IC50 rises from 480 nM to 1800 nM (3.8-fold).

Going from CCCCc1nc2c(NC(C)=O)cccc2n1Cc1ccc(-c2ccccc2C(=O)O)cc1 to CCCCc1nc2ccccc2n1Cc1ccc(-c2ccccc2C(=O)O)cc1, the IC50 falls from 5700 nM to 400 nM (14-fold). The second is the more potent here.

First: CCCCc1nc2ccc(N(C)C(=O)NC3CCCCC3)cc2n1Cc1ccc(-c2ccccc2-c2nn[nH]n2)cc1
Second: CCCCc1nc2ccc(N3CCCCS3(=O)=O)cc2n1Cc1ccc(-c2ccccc2C(=O)O)cc1
The IC50 of the first is 3.4-fold lower: 10 nM for the first, 34 nM for the second.

Going from CCCc1nc2c(C)cc(CN(C)C)cc2n1Cc1ccc(-c2ccccc2C(=O)O)cc1 to CCCc1nc2c(C)cc(-c3ccccn3)cc2n1Cc1ccc(-c2ccccc2-c2nnn[nH]2)cc1, the IC50 falls from 158 nM to 5 nM (32-fold). The second is the more potent here.

CCCc1nc2ccc(-c3ccccn3)cc2n1Cc1ccc(-c2ccccc2-c2nnn[nH]2)cc1 and CCCc1nc2c(C)cc(-c3nc4ccccc4n3C)cc2n1Cc1ccc(-c2ccccc2-c2nnn[nH]2)cc1 are within 1.5-fold of each other in IC50: 11 nM for the first, 13 nM for the second.

With CCCc1nc2c(C)cc(-c3cn4ccccc4n3)cc2n1Cc1ccc(-c2ccccc2-c2nnn[nH]2)cc1 the IC50 was 3 nM.

system: Rattus norvegicus; assay: Maximum fall in mean arterial blood pressure (MABP) at 1 mg/kg po bid after 4 days of treatment in conscious chronically-instrumented renovascular hypertensive rats; format: functional; conditions: not given; procedure, shortened: as §1

With CCCc1nc2c(C)cc(-c3nc4ccccc4n3C)cc2n1Cc1ccc(-c2ccccc2C(=O)O)cc1 the MABP was 68 mmHg.
